Reference: ChEMBL document CHEMBL1128218, “New alpha-thiol dipeptide dual inhibitors of angiotensin-I converting enzyme and neutral endopeptidase EC 3.4.24.11” (J Med Chem, 1995)

Legend:
[1] = molecular target: T1, Angiotensin-converting enzyme (Rattus norvegicus) (UniProt P47820); assay: Evaluation of plasma inhibition of Angiotensin I converting enzyme activity in conscious rat 6 hours after intravenous administration at a dose of 10 mg/kg; assay type: functional, organism-based; set-up: dose 10 mg/kg
T1 sequence (whole entry): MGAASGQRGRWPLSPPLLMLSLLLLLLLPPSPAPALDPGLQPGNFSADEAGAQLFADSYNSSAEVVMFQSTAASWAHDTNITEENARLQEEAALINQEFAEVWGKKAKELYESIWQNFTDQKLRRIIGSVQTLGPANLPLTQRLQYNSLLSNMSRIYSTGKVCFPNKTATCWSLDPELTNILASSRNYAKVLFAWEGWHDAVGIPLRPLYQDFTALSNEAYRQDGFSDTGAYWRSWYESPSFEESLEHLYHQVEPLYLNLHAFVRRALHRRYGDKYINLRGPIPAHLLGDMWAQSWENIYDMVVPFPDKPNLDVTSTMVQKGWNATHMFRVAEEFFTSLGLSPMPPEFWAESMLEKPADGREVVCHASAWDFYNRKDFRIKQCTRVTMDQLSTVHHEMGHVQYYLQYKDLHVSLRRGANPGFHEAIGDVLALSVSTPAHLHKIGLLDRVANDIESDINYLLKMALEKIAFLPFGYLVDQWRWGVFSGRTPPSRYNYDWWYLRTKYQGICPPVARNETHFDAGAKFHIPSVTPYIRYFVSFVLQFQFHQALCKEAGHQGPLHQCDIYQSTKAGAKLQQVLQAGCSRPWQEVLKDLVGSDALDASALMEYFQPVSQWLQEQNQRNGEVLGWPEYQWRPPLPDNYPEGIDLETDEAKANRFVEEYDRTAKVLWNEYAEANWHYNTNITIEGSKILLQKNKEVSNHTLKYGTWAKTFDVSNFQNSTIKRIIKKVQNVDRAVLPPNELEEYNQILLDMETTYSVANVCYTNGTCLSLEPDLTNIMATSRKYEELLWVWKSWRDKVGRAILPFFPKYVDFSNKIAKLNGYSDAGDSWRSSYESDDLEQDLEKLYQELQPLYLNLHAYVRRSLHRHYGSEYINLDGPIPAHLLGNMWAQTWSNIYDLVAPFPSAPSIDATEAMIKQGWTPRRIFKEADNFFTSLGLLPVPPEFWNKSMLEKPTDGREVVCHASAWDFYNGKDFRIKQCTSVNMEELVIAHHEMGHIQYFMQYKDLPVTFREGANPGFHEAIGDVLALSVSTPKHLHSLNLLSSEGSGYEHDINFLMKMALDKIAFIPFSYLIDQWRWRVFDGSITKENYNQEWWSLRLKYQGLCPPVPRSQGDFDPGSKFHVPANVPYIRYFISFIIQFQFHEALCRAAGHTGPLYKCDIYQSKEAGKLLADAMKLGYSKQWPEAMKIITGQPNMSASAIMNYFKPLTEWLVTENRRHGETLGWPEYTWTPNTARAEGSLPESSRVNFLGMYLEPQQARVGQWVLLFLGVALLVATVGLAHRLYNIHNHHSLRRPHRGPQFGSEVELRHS
In short: (§1)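 Male conscious normotensive Sprague-Dawley rats (275-390 g) fitted the day before with femoral arterial and venous catheters under methohexital anesthesia. Three angiotensin-I challenges (300 ng/kg iv) given as baseline. Compound given iv, ia or po (12.3 mg/kg po dose in 3% cornstarch at 1 mg/mL), then AI challenges repeated at set times. Pressor response compared with the mean baseline response and expressed as % inhibition.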

[2] = molecular target: T2, Angiotensin-converting enzyme (Oryctolagus cuniculus, UniProt P12822); assay: Evaluation of in vitro inhibitory activity against Angiotensin I converting enzyme
T2 sequence (P12822 whole entry): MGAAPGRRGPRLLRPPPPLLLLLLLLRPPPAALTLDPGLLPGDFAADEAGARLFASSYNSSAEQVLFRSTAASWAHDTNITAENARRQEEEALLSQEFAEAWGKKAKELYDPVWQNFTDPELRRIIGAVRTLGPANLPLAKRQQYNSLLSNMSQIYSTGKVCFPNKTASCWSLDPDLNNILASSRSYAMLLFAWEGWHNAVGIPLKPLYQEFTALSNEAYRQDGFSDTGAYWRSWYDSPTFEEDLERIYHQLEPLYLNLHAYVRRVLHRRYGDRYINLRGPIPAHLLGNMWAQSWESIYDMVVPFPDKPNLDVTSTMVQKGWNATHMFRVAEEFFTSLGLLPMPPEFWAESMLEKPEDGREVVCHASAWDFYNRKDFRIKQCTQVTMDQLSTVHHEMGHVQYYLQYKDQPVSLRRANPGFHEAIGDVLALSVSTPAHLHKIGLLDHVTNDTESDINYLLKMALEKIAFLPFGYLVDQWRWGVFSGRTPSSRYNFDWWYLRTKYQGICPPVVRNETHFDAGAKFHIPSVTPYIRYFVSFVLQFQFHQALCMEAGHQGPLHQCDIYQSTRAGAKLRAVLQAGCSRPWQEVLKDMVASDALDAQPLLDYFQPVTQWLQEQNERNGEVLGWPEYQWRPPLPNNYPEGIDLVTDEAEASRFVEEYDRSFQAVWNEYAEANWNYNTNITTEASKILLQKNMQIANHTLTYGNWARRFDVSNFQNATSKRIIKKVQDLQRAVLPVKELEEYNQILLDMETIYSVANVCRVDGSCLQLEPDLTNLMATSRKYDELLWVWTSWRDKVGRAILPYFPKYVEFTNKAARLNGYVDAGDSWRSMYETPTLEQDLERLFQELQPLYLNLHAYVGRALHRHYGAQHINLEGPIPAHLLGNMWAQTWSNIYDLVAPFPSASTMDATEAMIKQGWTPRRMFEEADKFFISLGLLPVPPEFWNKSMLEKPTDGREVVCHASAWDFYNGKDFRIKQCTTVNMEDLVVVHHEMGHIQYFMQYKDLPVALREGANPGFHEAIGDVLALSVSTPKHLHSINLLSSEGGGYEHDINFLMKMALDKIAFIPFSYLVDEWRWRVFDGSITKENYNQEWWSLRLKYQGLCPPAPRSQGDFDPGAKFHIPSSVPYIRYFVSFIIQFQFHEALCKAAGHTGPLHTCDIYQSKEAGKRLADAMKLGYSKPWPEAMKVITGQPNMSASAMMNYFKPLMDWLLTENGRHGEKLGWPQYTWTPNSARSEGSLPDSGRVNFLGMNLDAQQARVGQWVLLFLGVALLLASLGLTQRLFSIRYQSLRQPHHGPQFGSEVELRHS
In short: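 Rabbit lung ACE in 300 mM NaCl, 100 mM KH2PO4 (pH 8.3). Enzyme and drug mixed, then hippurylhistidylleucine (2 mg/mL stock) added and incubated 75 min at room temperature. Stopped with 1 N NaOH, o-phthalaldehyde added for 10 min at 25 °C, acidified with HCl, OD read at 360 nm.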

[3] = molecular target: T1, Angiotensin-converting enzyme (Rattus norvegicus); assay: Evaluation of plasma inhibition of Angiotensin I converting enzyme activity in conscious rat 4 hour after oral administration at a dose of 10 mg/kg; assay type: functional, organism-based; set-up: dose 10 mg/kg
[4] = molecular target: T1, Angiotensin-converting enzyme (Rattus norvegicus); assay: Evaluation of plasma inhibition of Angiotensin I converting enzyme activity in conscious rat 6 hour after oral administration at a dose of 10 mg/kg; assay type: functional, organism-based; set-up: dose 10 mg/kg; in short: as §1
[5] = molecular target: T1, Angiotensin-converting enzyme (Rattus norvegicus); assay: Evaluation of plasma inhibition of Angiotensin I converting enzyme activity in conscious rat 1 hour after oral administration at a dose of 10 mg/kg; assay type: functional, organism-based; set-up: dose 10 mg/kg

SMILES	inhibition [1] [%]	IC50 [2] [nM]	inhibition [3] [%]	inhibition [4] [%]	inhibition [5] [%]
O=C(O)[C@H](Cc1ccc(O)cc1)NC(=O)C1(NC(=O)[C@@H](S)Cc2ccccc2)CCCC1	17	22			
CC(C)[C@H](S)C(=O)NC1(C(=O)N[C@@H](Cc2ccccn2)C(=O)O)CCCC1	17	35			
CC(C)[C@H](S)C(=O)NC1(C(=O)N[C@@H](Cc2ccc(F)cc2)C(=O)O)CCCC1	28	24			
CC(C)[C@H](S)C(=O)NC1(C(=O)N[C@@H](CCc2ccccc2)C(=O)O)CCCC1	75	30			
O=C(CS)NC1(C(=O)N[C@@H](Cc2ccc(O)cc2)C(=O)O)CCCC1		58			
CC(C)[C@H](S)C(=O)NC1(C(=O)N[C@@H](Cc2ccc(O)cc2)C(=O)O)Cc2ccccc2C1	9	26			

The next compounds have a lower IC50 [2] than those just listed; values first:

inhibition [1] [%]	IC50 [2] [nM]	inhibition [3] [%]	inhibition [4] [%]	inhibition [5] [%]	SMILES
29	18				CC(C)[C@H](S)C(=O)NC1(C(=O)N[C@@H](Cc2cccs2)C(=O)O)CCCC1
71	11				CC(C)[C@H](S)C(=O)NC1(C(=O)N[C@@H](Cc2ccsc2)C(=O)O)CCCC1
68	7	36	15	48	CC(C)[C@H](S)C(=O)NC1(C(=O)N[C@@H](Cc2ccc(O)cc2)C(=O)O)CCCC1
17	15				CC(C)[C@H](S)C(=O)NC1(C(=O)N[C@@H](Cc2ccc(O)cc2)C(=O)O)CC1
82	10	29	26	45	CC(C)[C@H](S)C(=O)NC1(C(=O)N[C@@H](Cc2c[nH]c3ccccc23)C(=O)O)CCCC1
67	15				CC(C)[C@H](S)C(=O)NC(C)(C)C(=O)N[C@@H](Cc1ccc(O)cc1)C(=O)O
	11				CC(C)[C@H](S)C(=O)NC1(C(=O)N[C@@H](Cc2ccc(O)cc2)C(=O)O)CCOCC1
